These results are taken from PMC5524211 (Nuclear medicine and biology, 2017).

Data set [1] has as its target ATR (Homo sapiens, UniProt Q13535). Kind of data set: Competitive displacement assay of [18F]-ATRi by Ve-821 in U251 MG cells. The class given is cell-based. A digest of the protocol: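 U251 MG cells were grown in MEM with 10% heat-inactivated FBS and penicillin/streptomycin, then seeded at 10^5 cells 24 h before the assay. The 18F-labelled test tracer (final 0.667 nM) was co-incubated with unlabelled competitor (0–1333 nM) for 1 h at 37 °C. Cells were PBS-washed twice, lysed with 1 N NaOH, and bound 18F was γ-counted. Percent bound was run in triplicate and fitted against competitor concentration.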

Data set [2] has as its system ATR. The note with it: cited from earlier work.
The subject of a further data set is U251 MG cells. Kind of data set: In vitro cell uptake. The class given is cell-based, human. A digest of the protocol: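 U251 MG cells were plated at 0.5 million/well the day before, PBS-washed twice, then incubated with 18F-labelled test tracer (6 μCi/well) in MEM at 37 °C for 0–240 min. For blocking, a 100-fold excess of unlabelled ATR inhibitor was co-incubated. At each time point, cells were PBS-washed twice and lysed in 1 M NaOH (10 min, 37 °C), and lysate activity was γ-counted.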

For data set [3] the following is noted: 4 h post injection, healthy athymic nude mice, i.v.
The conditions of data set [4]: 1-octanol / 25 mM phosphate buffered saline pH 7.4.
The nature of data set [5]: Chemical Hydrophobicity Index. The data set is classed as physicochemical. The note with it: from HPLC retention time. A digest of the protocol:
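Reverse-phase HPLC retention times were measured for a set of standards with known CHI to build a standard curve. The CHI of the non-radioactive (19F) test compound was calculated from its retention time on that curve.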

The nature of another data set: Plasma protein binding. The note with it: serum. The data set is classed as in vitro ADME. A digest of the protocol: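 Equilibrium dialysis: 500 μM non-radioactive test compound in serum against PBS, 4 h at 37 °C on an orbital shaker at 100 rpm. Samples from both chambers were protein-precipitated (90/10 acetonitrile/water, 0.1% formic acid) and analysed by HPLC with peak integration. % bound = [1 − (buffer conc./plasma conc.)]×100, reported as mean ± SD.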

[6] abbreviates: blocked with 100-fold excess Ve-821 pre-injected 30 min before, 120 min p.i.

The term IC50 denotes the concentration that inhibits the measured activity by half. Usually fraction unbound stands for the share of the substance not bound to proteins or other matrix.

Some results are limits rather than exact numbers.

Sequence of ATR (Homo sapiens, UniProt Q13535) (Q13535 whole entry): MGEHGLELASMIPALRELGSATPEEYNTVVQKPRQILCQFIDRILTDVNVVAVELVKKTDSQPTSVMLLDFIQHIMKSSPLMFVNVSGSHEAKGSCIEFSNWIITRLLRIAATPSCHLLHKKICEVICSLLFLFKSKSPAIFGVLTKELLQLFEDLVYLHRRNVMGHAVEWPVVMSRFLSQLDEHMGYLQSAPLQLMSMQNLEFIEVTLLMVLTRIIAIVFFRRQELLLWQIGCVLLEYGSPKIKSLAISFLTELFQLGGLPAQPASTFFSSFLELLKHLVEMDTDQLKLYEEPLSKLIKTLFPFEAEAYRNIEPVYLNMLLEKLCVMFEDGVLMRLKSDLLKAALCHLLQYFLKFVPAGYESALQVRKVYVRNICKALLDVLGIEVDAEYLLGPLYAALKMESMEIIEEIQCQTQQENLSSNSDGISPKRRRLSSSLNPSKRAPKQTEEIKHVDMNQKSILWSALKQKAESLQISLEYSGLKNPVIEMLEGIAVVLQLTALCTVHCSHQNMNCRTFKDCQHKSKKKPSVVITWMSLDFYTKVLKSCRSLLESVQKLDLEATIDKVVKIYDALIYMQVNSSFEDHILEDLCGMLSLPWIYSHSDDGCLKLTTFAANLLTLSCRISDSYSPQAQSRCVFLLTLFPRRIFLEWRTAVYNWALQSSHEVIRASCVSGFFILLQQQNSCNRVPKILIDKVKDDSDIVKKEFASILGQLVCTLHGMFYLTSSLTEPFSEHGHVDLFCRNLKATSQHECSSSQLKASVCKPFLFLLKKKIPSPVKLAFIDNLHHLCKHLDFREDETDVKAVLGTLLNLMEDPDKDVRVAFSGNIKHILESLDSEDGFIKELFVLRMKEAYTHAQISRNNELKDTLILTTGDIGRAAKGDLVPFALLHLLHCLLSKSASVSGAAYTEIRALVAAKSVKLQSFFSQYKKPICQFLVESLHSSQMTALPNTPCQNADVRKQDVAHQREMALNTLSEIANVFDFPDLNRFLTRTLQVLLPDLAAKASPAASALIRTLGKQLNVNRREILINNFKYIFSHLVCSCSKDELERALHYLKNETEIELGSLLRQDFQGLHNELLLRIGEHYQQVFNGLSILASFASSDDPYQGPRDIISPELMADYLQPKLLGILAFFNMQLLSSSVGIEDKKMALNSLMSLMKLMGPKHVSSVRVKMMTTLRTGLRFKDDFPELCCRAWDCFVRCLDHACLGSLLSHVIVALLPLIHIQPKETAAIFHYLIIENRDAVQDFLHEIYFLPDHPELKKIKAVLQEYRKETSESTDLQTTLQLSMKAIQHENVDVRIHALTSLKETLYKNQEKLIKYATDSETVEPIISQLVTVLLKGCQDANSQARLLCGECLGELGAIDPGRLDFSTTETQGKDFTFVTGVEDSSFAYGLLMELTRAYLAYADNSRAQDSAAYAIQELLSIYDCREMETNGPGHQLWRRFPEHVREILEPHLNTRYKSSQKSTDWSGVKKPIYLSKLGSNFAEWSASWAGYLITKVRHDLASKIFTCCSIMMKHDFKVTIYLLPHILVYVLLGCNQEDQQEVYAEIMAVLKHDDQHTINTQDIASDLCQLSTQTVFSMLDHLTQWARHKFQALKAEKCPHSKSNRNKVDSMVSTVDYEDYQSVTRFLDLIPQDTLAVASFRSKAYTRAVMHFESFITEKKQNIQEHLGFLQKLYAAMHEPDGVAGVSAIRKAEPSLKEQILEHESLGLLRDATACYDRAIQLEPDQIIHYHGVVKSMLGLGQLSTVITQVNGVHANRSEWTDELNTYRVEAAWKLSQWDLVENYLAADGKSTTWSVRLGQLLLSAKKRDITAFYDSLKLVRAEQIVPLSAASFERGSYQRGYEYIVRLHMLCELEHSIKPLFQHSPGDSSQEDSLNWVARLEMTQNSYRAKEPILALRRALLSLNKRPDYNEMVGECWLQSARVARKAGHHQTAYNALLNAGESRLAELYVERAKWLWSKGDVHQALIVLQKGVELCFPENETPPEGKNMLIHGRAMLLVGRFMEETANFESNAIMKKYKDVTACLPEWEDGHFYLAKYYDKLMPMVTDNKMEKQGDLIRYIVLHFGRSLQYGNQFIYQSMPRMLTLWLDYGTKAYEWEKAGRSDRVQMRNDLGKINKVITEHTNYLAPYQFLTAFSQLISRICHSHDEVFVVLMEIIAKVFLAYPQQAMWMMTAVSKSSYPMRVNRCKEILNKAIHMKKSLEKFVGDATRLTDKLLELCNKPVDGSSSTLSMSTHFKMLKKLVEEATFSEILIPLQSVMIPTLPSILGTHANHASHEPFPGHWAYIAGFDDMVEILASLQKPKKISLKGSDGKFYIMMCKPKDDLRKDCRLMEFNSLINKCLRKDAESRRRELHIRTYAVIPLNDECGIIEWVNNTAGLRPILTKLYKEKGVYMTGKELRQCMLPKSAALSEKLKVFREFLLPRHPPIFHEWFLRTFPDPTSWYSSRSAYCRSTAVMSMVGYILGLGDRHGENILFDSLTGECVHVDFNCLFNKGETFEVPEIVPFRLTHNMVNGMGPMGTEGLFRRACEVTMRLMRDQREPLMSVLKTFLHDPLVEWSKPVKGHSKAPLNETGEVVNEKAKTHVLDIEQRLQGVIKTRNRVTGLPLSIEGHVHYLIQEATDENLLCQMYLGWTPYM
Sequence of ATR (Homo sapiens, UniProt Q13535) (Q8WXE1 whole entry partner): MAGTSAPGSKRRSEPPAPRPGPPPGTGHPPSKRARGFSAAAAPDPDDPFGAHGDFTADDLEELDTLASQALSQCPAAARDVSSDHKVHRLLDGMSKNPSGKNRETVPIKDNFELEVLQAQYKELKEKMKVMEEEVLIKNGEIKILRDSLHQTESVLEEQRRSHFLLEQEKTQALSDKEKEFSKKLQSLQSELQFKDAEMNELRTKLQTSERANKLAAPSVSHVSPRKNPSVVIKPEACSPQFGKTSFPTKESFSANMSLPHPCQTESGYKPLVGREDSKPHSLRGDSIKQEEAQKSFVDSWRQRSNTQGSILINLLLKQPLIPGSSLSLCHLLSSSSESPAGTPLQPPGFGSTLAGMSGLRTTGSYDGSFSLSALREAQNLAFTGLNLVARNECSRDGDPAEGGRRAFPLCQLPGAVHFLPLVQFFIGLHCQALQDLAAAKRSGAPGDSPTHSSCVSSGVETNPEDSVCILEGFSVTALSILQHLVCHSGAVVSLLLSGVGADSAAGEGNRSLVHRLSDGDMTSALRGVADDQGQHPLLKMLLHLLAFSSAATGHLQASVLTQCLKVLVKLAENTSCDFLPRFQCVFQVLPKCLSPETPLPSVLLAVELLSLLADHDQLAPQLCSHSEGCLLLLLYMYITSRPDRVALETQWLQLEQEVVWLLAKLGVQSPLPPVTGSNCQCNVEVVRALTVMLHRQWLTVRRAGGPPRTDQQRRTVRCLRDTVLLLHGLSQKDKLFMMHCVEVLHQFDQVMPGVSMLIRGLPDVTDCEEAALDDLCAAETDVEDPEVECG

As for `CS(=O)(=O)c1ccc(-c2cnc(N)c(C(=O)Nc3ccccc3)n2)cc1` [Ve-821], the IC50 at ATR [1] is 38 nM; with ATR [2], 26 nM.

For `CS(=O)(=O)c1ccc(-c2cnc(N)c(C(=O)Nc3ccc([18F])cc3)n2)cc1` [[^18F]-9, 3-amino-N-(4-[^18F]phenyl)-6-(4-(methylsulfonyl)phenyl)pyrazine-2-carboxamide], the “cell uptake, blocked” value with U251 MG cells (U251 MG cells blocked with Ve-821 (100-fold excess), co-incubated 240 min) amounted to 0.16±0.1%. The cell uptake with U251 MG cells (U251 MG cells, 240 min incubation with [18F]-ATRi only) is 3.5 ± 0.1%. In addition, the “ex vivo blood stability (tracer stable)” value in data set [3] is listed as “greater than 97%”. Under “2-phase decay curve, healthy mice, i.v.”, the “clearance from bloodstream (fast phase)” value was less than 10 min. For the same molecule, under “single bolus intravenous injection via tail vein, nude mice, two-phase decay fit”, the weighted blood half-life came out at 6.2 min. In addition, the LogPO/W in [4] came out at 1.6. The tumor-to-brain ratio in the data set with U251 MG xenograft (U251 MG xenograft mice) is listed as more than 15. In the data set on U251 MG xenograft (biodistribution, 120 min p.i.), this molecule yielded a kidney uptake of 3.51 ± 0.23 %ID/g and a liver uptake of 3.68± 1.39 %ID/g. In the data set with U251 MG xenograft (setting [6]), the “blood uptake, blocked” value was found to be 0.84 ± 0.3 %ID/g and the “tumor uptake, blocked” value came to 0.46 ± 0.12 %ID/g. The molecule further gave a blood uptake with U251 MG xenograft (unblocked, 120 min p.i., i.v.) of 1.85 ± 0.47 %ID/g.

In the case of `CS(=O)(=O)c1ccc(-c2cnc(N)c(C(=O)Nc3ccc(F)cc3)n2)cc1` [compound 5, 3-amino-N-(4-fluorophenyl)-6-(4-(methylsulfonyl)-phenyl)pyrazine-2-carboxamide], the CHI value in data set [5] came to 76.8. Besides, in the data set “Plasma protein binding”, the fraction unbound at 4 h, 500 μM is approximately 0.1.
